Assay results published in ChEMBL document CHEMBL1124369, “Pyrido[3,4-e]-1,2,4-triazines and related heterocycles as potential antifungal agents” (1989).
≈ marks a conversion by molar mass, not a printed value.

Experiments:
Candida albicans [1] = assay: Antifungal activity against Candida stellatoidea; type: functional
Outline: (§1)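 Agar dilution MIC. Twofold serial drug dilutions in yeast nitrogen base medium with 1% dextrose, 0.15% asparagine and 1.5% agar. Agar surfaces inoculated using a Steers multiple inocula replicator, then incubated at 35 °C for 24-48 h. MIC was recorded as the lowest concentration inhibiting visible growth. Amphotericin B, miconazole and nystatin served as controls.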

Candida tropicalis [2] = assay: Antifungal activity against Candida tropicalis; Range is 8-16; type: functional; outline: as §1
Diutina rugosa = assay: Antifungal activity against Candida rugosa; type: functional; outline: as §1
Trichophyton benhamiae [3] = assay: Antifungal activity against Trichophyton mentagrophytes; Range is 2-4; type: functional, trychophyton mentagrophytes; outline: as §1
Trichophyton rubrum [4] = assay: Antifungal activity against Trichophyton rubrum; Range is 1-2; type: functional; outline: as §1
Mucor fragilis = assay: Antifungal activity against Mucor fragilis; type: functional; outline: as §1
Candida albicans [5] = assay: Antifungal activity against Candida albicans; Range is 8-16; type: functional; outline: as §1
Aspergillus niger [6] = assay: Antifungal activity against Aspergillus niger; Range is 16-32; type: functional; outline: as §1
Kluyveromyces marxianus [7] = assay: Antifungal activity against Candida pseudotropicalis; type: functional; outline: as §1
Candida parapsilosis = assay: Antifungal activity against Candida parapsilosis; type: functional; conditions: Lodderomyces parapsilosis; outline: as §1
Candida tropicalis [8] = assay: Antifungal activity against Candida tropicalis; Range is 16-32; type: functional; outline: as §1
Aspergillus niger [9] = assay: Antifungal activity against Aspergillus niger; Range is 32-64; type: functional; outline: as §1
Candida albicans [10] = assay: Antifungal activity against Candida albicans; type: functional; outline: as §1
Kluyveromyces marxianus [11] = assay: Antifungal activity against Candida pseudotropicalis; Range is 8-16; type: functional; outline: as §1
Trichophyton rubrum [12] = assay: Antifungal activity against Trichophyton rubrum; Range is 8-16; type: functional
Trichophyton benhamiae [13] = assay: Antifungal activity against Trichophyton mentagrophytes; Range is 8-16; type: functional, trychophyton mentagrophytes; outline: as §1
Kluyveromyces marxianus [14] = assay: Antifungal activity against Candida pseudotropicalis; Range is 32-64; type: functional; outline: as §1
Aspergillus niger [15] = assay: Antifungal activity against Aspergillus niger; type: functional; outline: as §1
Trichophyton rubrum [16] = assay: Antifungal activity against Trichophyton rubrum; Range is 2-4; type: functional; outline: as §1
Candida tropicalis [17] = assay: Antifungal activity against Candida tropicalis; type: functional; outline: as §1
Trichophyton benhamiae [18] = assay: Antifungal activity against Trichophyton mentagrophytes; type: functional, trychophyton mentagrophytes; outline: as §1
Kluyveromyces marxianus [19] = assay: Antifungal activity against Candida pseudotropicalis; Range is 0.25-4; type: functional; outline: as §1
Trichophyton rubrum [20] = assay: Antifungal activity against Trichophyton rubrum; type: functional; outline: as §1
Trichophyton rubrum [21] = assay: Antifungal activity against Trichophyton rubrum; Range is 64-128; type: functional
Candida albicans [22] = assay: Antifungal activity against Candida albicans; Range is 32-64; type: functional; outline: as §1
Aspergillus niger [23] = assay: Antifungal activity against Aspergillus niger; Range is 64-128; type: functional; outline: as §1
Trichophyton benhamiae [24] = assay: Antifungal activity against Trichophyton mentagrophytes; Range is 32-128; type: functional, trychophyton mentagrophytes; outline: as §1
Trichophyton benhamiae [25] = assay: Antifungal activity against Trichophyton mentagrophytes; Range is 32-64; type: functional, trychophyton mentagrophytes; outline: as §1
Kluyveromyces marxianus [26] = assay: Antifungal activity against Candida pseudotropicalis; Range is 64-128; type: functional; outline: as §1
Trichophyton rubrum [27] = assay: Antifungal activity against Trichophyton rubrum; Range is 32-64; type: functional; outline: as §1

Row | SMILES | MIC (Candida albicans [1]) [µg/mL] | MIC (Candida tropicalis [2]) [µg/mL] | MIC (Diutina rugosa) [µg/mL] | MIC (Mucor fragilis) [µg/mL] | MIC (Candida albicans [5]) [µg/mL] | MIC (Kluyveromyces marxianus [7]) [µg/mL] | MIC (Candida parapsilosis) [µg/mL] | MIC (Candida albicans [10]) [µg/mL] | MIC (Aspergillus niger [15]) [µg/mL] | MIC (Candida tropicalis [17]) [µg/mL] | MIC (Trichophyton benhamiae [18]) [µg/mL] | also measured
1 | c1cc2nncnc2cn1 | 8 (≈ 60.5 µM) | 8 (≈ 60.5 µM) | 8 (≈ 60.5 µM) | 8 (≈ 60.5 µM) | 8 (≈ 60.5 µM) | 4 (≈ 30.3 µM) | 16 (≈ 121 µM) | – | – | – | – | MIC (Trichophyton benhamiae [3]): 2 µg/mL (≈ 15.1 µM); MIC (Trichophyton rubrum [4]): 1 µg/mL (≈ 7.57 µM); MIC (Aspergillus niger [6]): 16 µg/mL (≈ 121 µM)
2 | c1ccc(-c2nnc3ccncc3n2)nc1 | 16 (≈ 76.5 µM) | – | 64 (≈ 306 µM) | 64 (≈ 306 µM) | – | – | 64 (≈ 306 µM) | 64 (≈ 306 µM) | 32 (≈ 153 µM) | 64 (≈ 306 µM) | 32 (≈ 153 µM) | MIC (Kluyveromyces marxianus [14]): 32 µg/mL (≈ 153 µM); MIC (Trichophyton rubrum [16]): 2 µg/mL (≈ 9.56 µM)
3 | Cc1nnc2c(N)c(C)nc(C)c2n1 | – | – | – | – | – | – | 128 (≈ 676 µM) | 128 (≈ 676 µM) | 128 (≈ 676 µM) | 128 (≈ 676 µM) | – | MIC (Trichophyton benhamiae [25]): 32 µg/mL (≈ 169 µM); MIC (Kluyveromyces marxianus [26]): 64 µg/mL (≈ 338 µM); MIC (Trichophyton rubrum [27]): 32 µg/mL (≈ 169 µM)

Continued, in another order:

Row | MIC (Candida albicans [1]) [µg/mL] | MIC (Candida tropicalis [2]) [µg/mL] | MIC (Diutina rugosa) [µg/mL] | MIC (Mucor fragilis) [µg/mL] | MIC (Candida albicans [5]) [µg/mL] | MIC (Kluyveromyces marxianus [7]) [µg/mL] | MIC (Candida parapsilosis) [µg/mL] | MIC (Candida albicans [10]) [µg/mL] | MIC (Aspergillus niger [15]) [µg/mL] | MIC (Candida tropicalis [17]) [µg/mL] | MIC (Trichophyton benhamiae [18]) [µg/mL] | SMILES | also measured
4 | – | – | – | – | – | – | 32 (≈ 143 µM) | 16 (≈ 71.7 µM) | – | – | – | Cc1nccc2nnc(-c3ccncc3)nc12 | MIC (Candida tropicalis [8]): 16 µg/mL (≈ 71.7 µM); MIC (Aspergillus niger [9]): 32 µg/mL (≈ 143 µM); MIC (Kluyveromyces marxianus [11]): 8 µg/mL (≈ 35.8 µM); MIC (Trichophyton rubrum [12]): 8 µg/mL (≈ 35.8 µM); MIC (Trichophyton benhamiae [13]): 8 µg/mL (≈ 35.8 µM)
5 | 8 (≈ 19.2 µM) | 8 (≈ 19.2 µM) | 8 (≈ 19.2 µM) | 8 (≈ 19.2 µM) | 8 (≈ 19.2 µM) | – | 16 (≈ 38.4 µM) | – | 8 (≈ 19.2 µM) | – | 2 (≈ 4.81 µM) | Clc1ccc(COC(Cn2ccnc2)c2ccc(Cl)cc2Cl)c(Cl)c1 (stereo not drawn) [MICONAZOLE] | MIC (Kluyveromyces marxianus [19]): 0.25 µg/mL (≈ 0.601 µM); MIC (Trichophyton rubrum [20]): 1 µg/mL (≈ 2.4 µM)
6 | 32 (≈ 135 µM) | – | 32 (≈ 135 µM) | > 128 | – | 32 (≈ 135 µM) | – | – | – | 128 (≈ 539 µM) | – | Cc1cc2nnc(-c3ccncc3)nc2c(C)n1 | MIC (Trichophyton rubrum [21]): 64 µg/mL (≈ 270 µM); MIC (Candida albicans [22]): 32 µg/mL (≈ 135 µM); MIC (Aspergillus niger [23]): 64 µg/mL (≈ 270 µM); MIC (Trichophyton benhamiae [24]): 32 µg/mL (≈ 135 µM)
